Blank lines part the entries; values can stand above or below the molecule they belong to. Calls of active or inactive are those of the source. The rule behind the calls is not given here.
Assays:
Mus musculus [1] = assay: Toxicity in C3H/HeJ mouse xenografted with mouse RIF cells at 1.5 umol/kg, iv irradiated for 30 mins measured after 24 hrs photodynamic therapy; format: organism-based; settings: in vivo
Method in brief: (§1)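 Female C3H/HeJ mice given 2×10^5 RIF cells intradermally on flank; tumors grown to 4–5 mm diameter. Hair removed, photosensitizer injected iv (0.5, 1.0, 1.5 μmol/kg; five mice/group). At 24 h, unanesthetized restrained mice irradiated over 1 cm² with dye laser, 665 nm, 75 mW/cm², 135 J/cm² (30 min). Daily observation for weight loss, scabbing, regrowth and deaths; sacrifice at 400 mm^3; tumor-free status followed to day 60.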

[2] = Ratio of drug level in tumor to liver of iv dosed C3H/HeJ mouse bearing mouse RIF cells after 24 hrs; format: ADME, organism-based; settings: in vivo
Method in brief: (§2)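 RIF-bearing C3H mice given ¹²⁴I-labeled photosensitizer (15–200 μCi, tail vein, in saline with 10% ethanol). 3–4 mice killed at each time point, tumor and liver weighed and gamma-counted. Uptake expressed as %ID/g, and tumor to liver ratio taken from the %ID/g values.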

[3] = Ratio of drug level in tumor to liver of iv dosed C3H/HeJ mouse bearing mouse RIF cells after 48 hrs; format: ADME, organism-based; settings: in vivo; method in brief: as §2
Mus musculus [4] = assay: Toxicity in C3H/HeJ mouse xenografted with mouse RIF cells at 1 umol/kg, iv irradiated for 30 mins measured after 24 hrs photodynamic therapy; format: organism-based; settings: in vivo; method in brief: as §1
[5] = Biodistribution in tumor of iv dosed C3H/HeJ mouse bearing mouse RIF cells assessed as relative uptake value after 3 days by PET imaging; format: ADME, organism-based, Neoplasm; settings: in vivo, 72 h
[6] = Biodistribution in tumor of iv dosed BALB/c mouse bearing mouse Colon-26 cells assessed as relative uptake value after 48 hrs by PET imaging; format: ADME, organism-based, Neoplasm; settings: in vivo
RIF [7] = assay: Antitumor activity against mouse RIF cells xenografted in C3H/HeJ mouse at 0.50 umol/kg, iv irradiated for 30 mins measured after 24 hrs by photodynamic therapy; format: functional, organism-based; settings: tested as the 124I-labelled form; method in brief: as §1
RIF [8] = assay: Antitumor activity against mouse RIF cells xenografted in C3H/HeJ mouse assessed as increase in photosensitizing ability at 1.5 umol/kg, iv irradiated for 30 mins measured after 60 days photodynamic therapy; format: functional, organism-based; settings: tested as the 124I-labelled form; method in brief: as §1
[9] = Biodistribution in tumor of iv dosed BALB/c mouse bearing mouse Colon-26 cells after 96 hrs; format: ADME, organism-based, Neoplasm; settings: read-out: Drug uptake
Method in brief: (§3)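 ¹²⁴I-labeled photosensitizer formulated in saline with 10% ethanol, 15–200 μCi via tail vein into C3H mice bearing RIF tumors (3×10^5 cells sc in axilla, 4–5 mm) or BALB/c mice bearing Colon-26 tumors. 3–4 mice per time point killed at 24, 48, 72, 96 h. Tumor and organs weighed and gamma-counted; uptake given as %ID/g, mean of group.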

[10] = Biodistribution in tumor of iv dosed C3H/HeJ mouse bearing mouse RIF cells after 72 hrs; format: ADME, organism-based, Neoplasm; settings: read-out: Drug uptake; method in brief: as §3
[11] = Biodistribution in tumor of iv dosed BALB/c mouse bearing mouse Colon-26 cells after 24 hrs; format: ADME, organism-based, Neoplasm; settings: read-out: Drug uptake; method in brief: as §3
[12] = Biodistribution in tumor of iv dosed C3H/HeJ mouse bearing mouse RIF cells after 96 hrs; format: ADME, organism-based, Neoplasm; settings: read-out: Drug uptake; method in brief: as §3
[13] = Biodistribution in tumor of iv dosed BALB/c mouse bearing mouse Colon-26 cells after 72 hrs; format: ADME, organism-based, Neoplasm; settings: read-out: Drug uptake; method in brief: as §3
[14] = Biodistribution in tumor of iv dosed C3H/HeJ mouse bearing mouse RIF cells after 24 hrs; format: ADME, organism-based, Neoplasm; settings: read-out: Drug uptake; method in brief: as §3
[15] = Biodistribution in tumor of iv dosed BALB/c mouse bearing mouse Colon-26 cells after 48 hrs; format: ADME, organism-based, Neoplasm; settings: read-out: Drug uptake; method in brief: as §3
[16] = Biodistribution in tumor of iv dosed C3H/HeJ mouse bearing mouse RIF cells after 48 hrs; format: ADME, organism-based, Neoplasm; settings: read-out: Drug uptake; method in brief: as §3

- Ratio [2]: 0.05
- Ratio [3]: 0.06
Structure (SMILES): CCC1=C(C)c2cc3[nH]c(cc4nc(c5c6[nH]c(cc1n2)c(C)c6C(=O)C5)[C@@H](CCC(=O)N[C@@H]1O[C@H](CO)[C@H](O)[C@H](O)[C@H]1O)[C@@H]4C)c(C)c3C(C)OCc1cccc([124I])c1 (stereo partly specified)
- Activity (Mus musculus [1]): Toxic
- Activity (Mus musculus [4]): Toxic

Structure (SMILES): OC[C@H]1O[C@@H](O)[C@H]([18F])[C@@H](O)[C@@H]1O [FLUDEOXYGLUCOSE-F18]
- Activity [5]: 0.035
- Activity [6]: 4

Structure (SMILES): CCC1=C(C)c2cc3[nH]c(cc4nc(c5c6[nH]c(cc1n2)c(C)c6C(=O)C5)[C@@H](CCC(=O)N[C@@H]1O[C@H](CO)[C@H](O)[C@H](O)[C@H]1O)[C@@H]4C)c(C)c3C(C)OCc1cccc(I)c1 (stereo partly specified)
- Activity (RIF [7]): inactive

- Ratio [2]: 0.08
- Ratio [3]: 0.13
Structure (SMILES): CCC1=C(C)c2cc3[nH]c(cc4nc(c5c6[nH]c(cc1n2)c(C)c6C(=O)C5)[C@@H](CCC(=O)N[C@@H]1[C@@H](O)[C@H](O)[C@@H](CO)O[C@H]1O)[C@@H]4C)c(C)c3C(C)OCc1cccc([124I])c1 (stereo partly specified)

Structure (SMILES): CCC1=C(C)c2cc3[nH]c(cc4nc(c5c6[nH]c(cc1n2)c(C)c6C(=O)C5)[C@@H](CCC(=O)OC)[C@@H]4C)c(C)c3C(C)OCc1cccc(I)c1 (stereo partly specified)
- Activity (RIF [8]): Active
- Activity (RIF [7]): inactive

- tissue uptake at 96 h [9]: 2 %ID/g
- tissue uptake at 72 h [10]: 0.8 %ID/g
- tissue uptake at 24 h [11]: 4.6 %ID/g
- tissue uptake at 96 h [12]: 0.6 %ID/g
- tissue uptake at 72 h [13]: 2.5 %ID/g
- Ratio [2]: 0.32
- Ratio [3]: 0.56
- tissue uptake at 24 h [14]: 4.1 %ID/g
- tissue uptake at 48 h [15]: 4.4 %ID/g
- tissue uptake at 48 h [16]: 2.1 %ID/g
Structure (SMILES): CCC1=C(C)c2cc3[nH]c(cc4nc(c5c6[nH]c(cc1n2)c(C)c6C(=O)C5)[C@@H](CCC(=O)OC)[C@@H]4C)c(C)c3C(C)OCc1cccc([124I])c1 (stereo partly specified)

Reference: ChEMBL document CHEMBL1139361, “Comparative positron-emission tomography (PET) imaging and phototherapeutic potential of 124I- labeled methyl- 3-(1'-iodobenzyloxyethyl)pyropheophorbide-a vs the corresponding glucose and galactose conjugates” (J Med Chem, 2009)
